Converted amounts (≈) assume the structure as drawn.
Key:
[1] = Protein binding in cynomolgus monkey plasma assessed as unbound fraction at 1 uM by micro-equilibrium dialysis based LC-MS/MS analysis; type: ADME, cell-free, Macaca fascicularis
In short: (§1)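 Equilibrium dialysis of pooled rat or cynomolgus plasma against Soerensen buffer pH 7.4, 12–14 kDa cut-off membrane. Compounds tested in cassettes of 2–5 at 1 μM initial total concentration, with diazepam as control. Dialysis 5 hr at 37 °C under 5% CO₂. Unbound percentage by LC/MS-MS.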

[2] = AUC (0 to infinity) in Wister-Han rat at 3 mg/kg, po administered as single dose by LC/MS-MS analysis; type: ADME, organism-based; set-up: dose 3 mg/kg, route oral, time infinity; details: Wistar-Han, in vivo
In short: (§2)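 Male Wistar-Han rats, single dose. IV 1 mg/kg, compound at 0.5 mg/mL in NMP:saline 30/70 (v/v). Oral 3 mg/kg, 0.25 mg/mL in 2% Klucel with 0.1% Polysorbate 80. Three rats per time point. Heparinized blood taken at eight (iv) or seven (po) time points, plasma stored at -20 °C. Plasma levels by LC/MS-MS. Non-compartmental analysis.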

[3] = Solubility of the compound in phosphate buffer at pH 6.5 shaken for 2 hrs followed by overnight incubation; type: physicochemical
In short: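 Lyophilisation solubility assay run in duplicate from 10 mM DMSO stock. DMSO evaporated and residue redissolved in 0.05 M phosphate, pH 6.5. Stirred 1 hr, shaken 2 hr, left overnight, then filtered. Filtrate and a 1/10 dilution analysed by HPLC-UV against a four-point calibration.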

[4] = Permeability of the compound measured at 18 hrs by PAMPA; type: ADME; details: read-out: permeability
In short: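 PAMPA sandwich format. Donor: compound diluted to 150 μM (DMSO <2%) in 0.05 M MOPSO pH 6.5 with 0.5% glycocholic acid. Acceptor: 0.05 M MOPSO pH 6.5. Membrane of 10% egg lecithin with 0.5% cholesterol in dodecane. Donor measured at start; acceptor and donor measured at ~18 hr.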

[5] = Intrinsic clearance in rat liver microsomes preincubated for 10 mins followed by NADPH regenerating system addition and measured up to 30 mins by LC/MS-MS analysis; type: ADME, Microsome
In short: (§3)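 Liver microsomes at 0.5 mg protein/mL in 100 mM potassium phosphate, pH 7.4. Compound preincubated 10 min at 37 °C. Intrinsic clearance scaled using the well-stirred liver model.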

[6] = Plasma clearance in iv dosed cynomolgus monkey; type: ADME, organism-based, Macaca fascicularis
[7] = Plasma clearance in Wister-Han rat at 1 mg/kg, iv administered as single dose by LC/MS-MS analysis; type: ADME, organism-based; details: Wistar-Han; in short: as §2
[8] = Dose normalized AUC in cynomolgus monkey; type: ADME, Macaca fascicularis; details: in vivo
[9] = Dose normalized AUC in Wister-Han rat at 1 mg/kg, iv or 3 mg/kg, po administered as single dose by LC/MS-MS analysis; type: ADME, organism-based; details: in vivo; in short: as §2
[10] = Intrinsic clearance in rat hepatocytes; type: ADME, cell-based, Hepatocyte; details: read-out: CLH
[11] = Selectivity ratio of IC50 for human CYP11B1 expressed in human renal leiomyoblastoma cells harboring FDXR/FDX to IC50 for human CYP11B2 expressed in human renal leiomyoblastoma cells harboring FDXR/FDX; type: cell-based
In short: (§4)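 Cells with endogenous FDXR/FDX and no detectable CYP11B activity, stably transfected (CMV promoter, neomycin selection, G-418 400 µg/mL) with CYP11B1 or CYP11B2 of the named species. Assayed in DMEM/F12 with 2.5% charcoal-treated FCS. Substrate 1 µM 11-deoxycorticosterone (B2) or 11-deoxycortisol (B1), 16 hr. Aldosterone or cortisol in supernatant measured by HTRF. IC50 from 4-parameter MMF fit; selectivity factor is the B1/B2 IC50 ratio.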

[12] = molecular target: T1, Cytochrome P450 11B2, mitochondrial (Homo sapiens, UniProt P19099); test: Inhibition of human CYP11B2 expressed in human renal leiomyoblastoma cells harboring FDXR/FDX using 1-deoxycorticosterone as substrate by HTRF assay; type: cell-based; in short: as §4
T1 sequence (P19099 whole entry): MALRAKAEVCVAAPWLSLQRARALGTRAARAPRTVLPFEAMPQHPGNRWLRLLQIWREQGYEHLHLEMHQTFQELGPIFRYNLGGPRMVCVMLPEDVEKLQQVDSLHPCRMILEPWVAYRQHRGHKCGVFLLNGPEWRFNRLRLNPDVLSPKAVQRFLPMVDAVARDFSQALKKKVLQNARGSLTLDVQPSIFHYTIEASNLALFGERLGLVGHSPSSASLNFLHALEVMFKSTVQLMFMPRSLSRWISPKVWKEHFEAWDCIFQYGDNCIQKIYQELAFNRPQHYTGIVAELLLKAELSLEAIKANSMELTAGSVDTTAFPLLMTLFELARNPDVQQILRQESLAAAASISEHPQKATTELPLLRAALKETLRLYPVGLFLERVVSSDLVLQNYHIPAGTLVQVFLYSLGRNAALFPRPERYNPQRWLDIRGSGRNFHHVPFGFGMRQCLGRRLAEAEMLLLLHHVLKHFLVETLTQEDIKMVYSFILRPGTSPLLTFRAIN

[13] = Intrinsic clearance in cynomolgus monkey hepatocytes; type: ADME, cell-based, Macaca fascicularis, Hepatocyte; details: read-out: CLH
[14] = Oral bioavailability in Wister-Han rat at 3 mg/kg administered as single dose by LC/MS-MS analysis; type: ADME, organism-based; details: Wistar-Han, in vivo; in short: as §2
[15] = Protein binding in rat plasma assessed as unbound fraction at 1 uM by micro-equilibrium dialysis based LC-MS/MS analysis; type: ADME, cell-free; in short: as §1
[16] = Oral bioavailability in cynomolgus monkey; type: ADME, organism-based, Macaca fascicularis; details: in vivo
[17] = Intrinsic clearance in human liver microsomes preincubated for 10 mins followed by NADPH regenerating system addition and measured up to 30 mins by LC/MS-MS analysis; type: ADME, Microsome; details: read-out: CLH; in short: as §3
[18] = molecular target: T2, Cytochrome P450 11B1, mitochondrial (Homo sapiens, UniProt P15538); test: Inhibition of human CYP11B1 expressed in human renal leiomyoblastoma cells harboring FDXR/FDX using 1-deoxycortisol as substrate by HTRF assay; type: ADME, cell-based; in short: as §4
T2 sequence (P15538 whole entry): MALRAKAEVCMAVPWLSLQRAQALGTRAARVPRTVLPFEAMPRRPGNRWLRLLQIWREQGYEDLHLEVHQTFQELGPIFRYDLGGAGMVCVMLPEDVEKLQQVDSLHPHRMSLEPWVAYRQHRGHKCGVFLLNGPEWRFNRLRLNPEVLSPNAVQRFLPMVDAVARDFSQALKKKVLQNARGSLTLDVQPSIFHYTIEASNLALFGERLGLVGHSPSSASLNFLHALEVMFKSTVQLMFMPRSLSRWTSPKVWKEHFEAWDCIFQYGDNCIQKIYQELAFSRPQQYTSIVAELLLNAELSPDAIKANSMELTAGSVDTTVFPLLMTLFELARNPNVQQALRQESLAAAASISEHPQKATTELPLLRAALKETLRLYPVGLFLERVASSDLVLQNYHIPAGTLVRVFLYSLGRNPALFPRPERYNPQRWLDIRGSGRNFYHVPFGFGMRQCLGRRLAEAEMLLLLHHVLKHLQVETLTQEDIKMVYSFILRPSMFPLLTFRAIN

[19] = Selectivity ratio of IC50 for cynomolgus monkey CYP11B1 expressed in human G401 cells to IC50 for cynomolgus monkey CYP11B2 expressed in human G401 cells; type: cell-based; in short: as §4
[20] = Inhibition of cynomolgus monkey CYP11B2 expressed in human G401 cells using 1-deoxycorticosterone as substrate by HTRF assay; type: cell-based, Macaca fascicularis; details: g-401; in short: as §4
[21] = Octanol-water distribution coefficient, log D of the compound by carrier-mediated distribution system; type: physicochemical
[22] = Intrinsic clearance in mouse liver microsomes preincubated for 10 mins followed by NADPH regenerating system addition and measured up to 30 mins by LC/MS-MS analysis; type: ADME, Microsome; in short: as §3
Cytochrome P450 3A4 = Cytochrome P450 3A4 (Homo sapiens, UniProt P08684); test: Inhibition of CYP3A4 (unknown origin); type: ADME
Cytochrome P450 2D6 = Cytochrome P450 2D6 (Homo sapiens, UniProt P10635); test: Inhibition of CYP2D6 (unknown origin); type: ADME
Cytochrome P450 2C9 = Cytochrome P450 2C9 (Homo sapiens, UniProt P11712); test: Inhibition of CYP2C9 (unknown origin); type: ADME
Sequence of Cytochrome P450 2C9 (P11712 whole entry): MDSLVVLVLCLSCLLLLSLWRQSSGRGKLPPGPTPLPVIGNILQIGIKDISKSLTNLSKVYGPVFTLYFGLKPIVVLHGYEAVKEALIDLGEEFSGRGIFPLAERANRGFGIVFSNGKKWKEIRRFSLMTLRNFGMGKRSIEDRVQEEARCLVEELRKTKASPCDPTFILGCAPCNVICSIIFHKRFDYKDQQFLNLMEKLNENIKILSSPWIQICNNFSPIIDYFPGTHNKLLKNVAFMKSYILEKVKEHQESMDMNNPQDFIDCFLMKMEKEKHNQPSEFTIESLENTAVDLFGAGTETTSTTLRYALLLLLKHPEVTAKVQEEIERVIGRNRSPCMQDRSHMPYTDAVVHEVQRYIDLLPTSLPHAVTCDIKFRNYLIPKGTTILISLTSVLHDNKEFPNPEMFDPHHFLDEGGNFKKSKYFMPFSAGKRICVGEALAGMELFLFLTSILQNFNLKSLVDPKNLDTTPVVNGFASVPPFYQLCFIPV

Sequence of Cytochrome P450 2D6 (P10635 whole entry): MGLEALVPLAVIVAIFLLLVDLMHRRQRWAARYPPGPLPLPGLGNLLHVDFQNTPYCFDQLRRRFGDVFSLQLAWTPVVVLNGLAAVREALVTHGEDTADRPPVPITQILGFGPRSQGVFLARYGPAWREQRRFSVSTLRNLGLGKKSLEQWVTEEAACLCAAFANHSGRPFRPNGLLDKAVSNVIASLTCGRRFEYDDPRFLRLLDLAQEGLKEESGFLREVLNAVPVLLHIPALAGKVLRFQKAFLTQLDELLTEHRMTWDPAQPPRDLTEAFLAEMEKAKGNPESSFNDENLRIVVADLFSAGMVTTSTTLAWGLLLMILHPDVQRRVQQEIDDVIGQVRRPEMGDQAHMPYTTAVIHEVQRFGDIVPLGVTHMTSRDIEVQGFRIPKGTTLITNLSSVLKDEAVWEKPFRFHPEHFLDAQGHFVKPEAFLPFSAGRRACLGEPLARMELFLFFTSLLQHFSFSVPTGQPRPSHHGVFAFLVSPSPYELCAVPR
Sequence of Cytochrome P450 3A4 (P08684 whole entry): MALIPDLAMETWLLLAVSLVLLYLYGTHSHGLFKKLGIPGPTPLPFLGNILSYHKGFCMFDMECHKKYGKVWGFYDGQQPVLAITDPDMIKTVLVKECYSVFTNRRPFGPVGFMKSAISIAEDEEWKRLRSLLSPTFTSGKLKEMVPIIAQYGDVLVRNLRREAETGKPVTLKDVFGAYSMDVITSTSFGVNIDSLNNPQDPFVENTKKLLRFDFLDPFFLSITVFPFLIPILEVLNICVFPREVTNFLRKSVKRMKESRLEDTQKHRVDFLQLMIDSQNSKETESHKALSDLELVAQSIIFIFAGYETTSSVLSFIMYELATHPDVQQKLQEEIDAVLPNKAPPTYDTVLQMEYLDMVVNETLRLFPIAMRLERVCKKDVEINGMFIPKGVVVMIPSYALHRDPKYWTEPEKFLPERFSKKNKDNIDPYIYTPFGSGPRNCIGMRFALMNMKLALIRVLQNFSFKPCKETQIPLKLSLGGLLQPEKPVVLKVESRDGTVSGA

Row | Structure (SMILES) | AUC(0-inf) [2] | solubility at 2 h [3] | Papp at 18 h [4] | predicted hepatic clearance (CLH) [5] | clearance [7] | IC50 [12] | bioavailability [14] | predicted hepatic clearance [17] | IC50 [18] | IC50 [20] | Ratio IC50 [11] | Ratio IC50 [19] | further results
1 | CS(=O)(=O)N[C@@H]1CCCc2c1cncc2N1CCc2cc(Cl)ccc2C1=O | – | – | – | < 20.2 mL/min/kg | – | 76 nM | – | < 3.5 mL/min/kg | 5150 nM | – | 68 | – | –
2 | O=C1c2ccc(Cl)cc2CN1c1cccnc1 | – | – | – | – | – | 179 nM | – | 12.8 mL/min/kg | 10700 nM | – | 60 | – | logD [21]: 2.52; predicted hepatic clearance (CLH) [22]: 76.5 mL/min/kg
3 | CC1CN(c2cccnc2)C(=O)c2ccc(Cl)cc21 (centres undefined) | – | – | – | – | – | 164 nM | – | 6.6 mL/min/kg | 2590 nM | – | 16 | – | IC50 (Cytochrome P450 3A4): > 50000 nM; IC50 (Cytochrome P450 2D6): > 50000 nM; predicted hepatic clearance (CLH) [22]: 45 mL/min/kg; IC50 (Cytochrome P450 2C9): > 50000 nM
4 | CC1(C)CN(c2cccnc2)C(=O)c2ccc(Cl)cc21 | – | – | – | – | – | 1540 nM | – | – | > 10000 nM | – | > 7 | – | IC50 (Cytochrome P450 3A4): > 50000 nM; IC50 (Cytochrome P450 2D6): > 50000 nM; IC50 (Cytochrome P450 2C9): > 50000 nM

More lines, main results first:

Row | AUC(0-inf) [2] | solubility at 2 h [3] | Papp at 18 h [4] | predicted hepatic clearance (CLH) [5] | clearance [7] | IC50 [12] | bioavailability [14] | predicted hepatic clearance [17] | IC50 [18] | IC50 [20] | Structure (SMILES) | Ratio IC50 [11] | Ratio IC50 [19] | further results
5 | 5660 ng·h/mL | 44 µg/mL (≈ 92.2 µM) | 3.63 ×10⁻⁶ cm/s | 6.4 mL/min/kg | 6.4 mL/min/kg | 2 nM | 69% | – | – | – | Cn1cc(C(=O)N2CC3(C2)CN(c2cncc(N4C(=O)c5ccc(Cl)cc5C4(C)C)c2)C3)cn1 | 5680 | – | fraction unbound at 1 µM [1]: 0.036; clearance [6]: 2.1 mL/min/kg; AUC/dose [8]: 3111 kg·ng·h/mL/mg; AUC/dose [9]: 1889 kg·ng·h/mL/mg; CLint scaled [10]: < 4.4 mL/min/kg; CLint scaled [13]: < 3 mL/min/kg; fraction unbound at 1 µM [15]: 0.066; bioavailability [16]: 37%
6 | 1020 ng·h/mL | 290 µg/mL (≈ 626 µM) | 5.4 ×10⁻⁶ cm/s | 10.4 mL/min/kg | 15.8 mL/min/kg | 4 nM | 40% | – | – | 0.9 nM | Cc1ccncc1C(=O)N1CC(Oc2cncc(N3C(=O)c4ccc(Cl)cc4C3(C)C)c2)C1 | 553 | 1770 | –
7 | – | – | – | 17.7 mL/min/kg | – | 9 nM | – | – | – | 3 nM | CC(=O)N1CCN(c2cncc(N3C(=O)c4ccc(Cl)cc4C3(C)C)c2)CC1 | 80 | 236 | –
8 | 7880 ng·h/mL | 310 µg/mL (≈ 686 µM) | 3.45 ×10⁻⁶ cm/s | 6.4 mL/min/kg | 3.8 mL/min/kg | 0.5 nM | 60% | – | – | – | Cn1cc(C(=O)N2CC(Oc3cncc(N4C(=O)c5ccc(Cl)cc5C4(C)C)c3)C2)cn1 | 4160 | – | –
9 | 1460 ng·h/mL | 39 µg/mL (≈ 87.1 µM) | 4.01 ×10⁻⁶ cm/s | 35.1 mL/min/kg | 29.7 mL/min/kg | 3 nM | 87% | – | – | 0.4 nM | CCS(=O)(=O)N1CCC(c2cncc(N3C(=O)c4ccc(Cl)cc4C3(C)C)c2)CC1 | 106 | 430 | –

— ChEMBL document CHEMBL4616681, “Discovery of 3-Pyridyl Isoindolin-1-one Derivatives as Potent, Selective, and Orally Active Aldosterone Synthase (CYP11B2) Inhibitors” (J Med Chem, 2020)
